H69AR inhibit: blocks growth of human H69AR lung tumor cells. H69AR lung tumor viability, ATP luminescence, 72 h; hits give low values. viability, % at 10 µM. 85,000 tested, 6% active;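 active = viability at or below 40%; inactive = viability above 40%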;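 note: multidrug resistant small cell line overexpressing MRP-1 efflux transporter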
Ecoli tolC: growth inhibitors of E. coli BW25113 tolC mutant; OD615; 65,000 tested, 2.2% active; growth inhibition, % at 10 µM (by protocol);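 active = growth inhibition at or above a cutoff equal to the mean over every tested compound plus 3 SD, cut at about 60% in these data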;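 note: growth measured after 20 h incubation at 37 °C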
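Test system: tolC-deleted E. coli BW25113; medium: LB with kanamycin 50 µg/mL; compound: single-point testing at 10 µM; incubation: 20 h compound exposure of bacteria at 37 °C; signal: OD at 615 nm; evaluation: growth inhibition in percent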
Ecoli WT expand: growth inhibitors of E. coli BW25113 wild type | AID 710 | growth inhibition, % at 100 µM | 98,000 tested, 0.15% active | OD600 absorbance;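 active = growth inhibition above about 50% at one test dose, limit read from the data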;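 note: growth measured after 20 h incubation at 37 °C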
HUVEC prolif 384: human endothelial cell proliferation inhibition. HUVEC proliferation, CellTiter-Glo luminescence, 72 h; hits give low values. 86,000 tested, 1.1% active. viability, % at 10 µM (by protocol);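 active = viability at or below 30%; inactive = viability above 30%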
Lung fibro prol: blocks proliferation of human lung fibroblasts; 85,000 tested, 1.1% active; viability, % at 10 µM; LL 47 human lung fibroblast viability, ATP luminescence; hits give low values;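 active = viability at or below 50% in the single dose screen; inactive = viability above 50%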;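 note: compound exposure lasted 72 h before the ATP readout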
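Times – overnight cell rest, 72 h compound treatment at 37 °C · Test system – human lung fibroblast line LL 47, low passage · Amount – 1,150 cells in each well · Controls – cell-only wells, no compound · Doses – 0.1% DMSO in all compound wells · Measured by – CellTiter-Glo luminescence · Buffer or medium – IMEM plus 15% FBS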
Jurkat viability: cytotoxic compounds reducing Jurkat cell viability; Jurkat E6.1 viability, ATP luminescence, 48 h; inhibition, % at 4 µM; 56,000 tested, 1.2% active;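 active = inhibition above the mean inhibition of all tested compounds plus 3 SD, cut at about 28% in these data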
Of the large screens only hits and unclear results are named; the others gave an inactive call. Sampled rows, rich in hits. Any-hit rate of the full collection: about 6.4%.

Cc1nc(N2CCOCC2)c2cc(-c3ccccc3)sc2n1	none
Cc1ccc(CNC(=O)CSc2nc3ccccc3c(=O)n2CCCO)cc1	none
O=C1c2ccccc2C(=O)N1CCCCSc1nnc2ccccn12	none
CC(C)NC(=O)c1cccc(Br)c1	none (no result: Ecoli tolC, Jurkat viability)
CCC(C)(C)n1nnnc1C(c1cc2cc(C)cc(C)c2[nH]c1=O)N1CCN(Cc2ccc3c(c2)OCO3)CC1 (centres undefined)	H69AR inhibit 8.6, Lung fibro prol 24.9 (no result: Ecoli tolC, Jurkat viability)
CC(C)(C)c1cc(C(=S)N2CCN(CCO)CC2)cc(C(C)(C)C)c1O	none
Cc1ccc(S(=O)(=O)C(C#N)c2nc3ccccc3nc2N2CCCCC2)cc1 (centres undefined)	none (no result: Ecoli WT expand, Jurkat viability)
CN(C)c1ccc(C(=O)c2ccc(O)cc2O)cc1	none (no result: Ecoli tolC, Ecoli WT expand, Jurkat viability)
Cn1c(SCC(=O)NCc2ccc3c(c2)OCO3)nnc1-c1cccs1	none
CCCCN(CCCC)S(=O)(=O)c1ccc(NC(=O)CN2CCOCC2)cc1	none (no result: Ecoli tolC, Jurkat viability)
O=C(NCC1CCCO1)C(c1ccc(F)cc1)N(Cc1ccc(F)cc1)C(=O)Cn1nnc(-c2cccs2)n1 (centres undefined)	H69AR inhibit 40 (no result: Ecoli tolC, Ecoli WT expand, Jurkat viability)
COc1ccc(/C=C/C(=O)c2ccc(NC(=O)c3cccs3)cc2)cc1OC	none (no result: H69AR inhibit, Ecoli tolC, HUVEC prolif 384, Lung fibro prol, Jurkat viability)
COc1ccccc1Oc1nc2c(c(=O)n(Cc3ccccc3F)c(=O)n2C)n1C	H69AR inhibit 39.8
CCC(Sc1nc2cc3c(cc2c(=O)n1Cc1ccco1)OCO3)C(=O)Nc1ccccc1OC (centres undefined)	H69AR inhibit 7.6, HUVEC prolif 384 25 (no result: Jurkat viability)
CCOC(=O)c1cc2sc(C)cc2n1C(C)C(=O)OCC (centres undefined)	Ecoli tolC 62 (no result: H69AR inhibit, HUVEC prolif 384, Lung fibro prol)
COc1ccc(-n2nnnc2SCC(=O)c2ccc(O)c(O)c2)cc1	H69AR inhibit 26
FC(F)C(F)(F)C(F)(F)C(F)(F)c1cc(-c2ccccc2)n[nH]1	H69AR inhibit 30, HUVEC prolif 384 14
O=C(NCc1ccco1)c1ccc(S(=O)(=O)N2CCCc3ccccc32)cc1	H69AR inhibit 31, Ecoli tolC 71
Cc1ccc2oc(=O)c3cnn(CC(=O)N(CCC(C)C)Cc4ccco4)c3c2c1	H69AR inhibit 38
Clc1ccccc1CSc1nnc(-c2ccccn2)n1Cc1ccco1	Ecoli tolC 91 (no result: Jurkat viability)
O=C(Nc1ccc(SC(F)F)cc1)C1=COCCO1	none (no result: H69AR inhibit, HUVEC prolif 384, Lung fibro prol, Jurkat viability)
Cn1c(=O)n(C)c2cc(NS(=O)(=O)c3ccc4c(c3)CCCC4)ccc21	Jurkat viability 39
O=c1oc2ccccc2n1CSc1nc2ccccc2s1	none
Cc1cccc(-c2cc3nc4c(c(NCc5ccco5)n3n2)CCCC4)c1	none (no result: H69AR inhibit, Ecoli tolC, HUVEC prolif 384, Lung fibro prol, Jurkat viability)
CCOC(=O)N1CCN(C(=O)CSCC(=O)Nc2nc(-c3ccc(-c4ccccc4)cc3)cs2)CC1	H69AR inhibit 0.7 (no result: Ecoli tolC, Jurkat viability)
Cn1c(=O)cc(SCC(=O)NCC2COc3ccccc3O2)c2ccccc21 (centres undefined)	Lung fibro prol 39.6
COc1ccc(-c2n[nH]c(C)c2-c2ccc(Cl)cc2)c(O)c1OC	H69AR inhibit 35.1
CC(=O)Cc1nsc(NC(=O)c2ccc(-c3cccc(C(F)(F)F)c3)o2)n1	H69AR inhibit 21
O=C(NNC(=S)NC(=O)c1cccnc1)c1ccc(Cl)cc1	Ecoli WT expand 74.0 (no result: H69AR inhibit, Ecoli tolC, HUVEC prolif 384, Lung fibro prol, Jurkat viability)
Cc1cc(C)c2[nH]c(=O)c(C(c3nnnn3CC3CCCO3)N3CCC(C)CC3)cc2c1 (centres undefined)	none
Cc1cc(NC(=O)COC(=O)c2ccc(S(=O)(=O)N3CCCc4ccccc43)cc2)no1	H69AR inhibit 23, Jurkat viability 64
CCn1c(SC)nnc1-c1sc2cc(Cl)ccc2c1Cl	Ecoli tolC 76.6
NS(=O)(=O)c1ccc(CNC(=O)NC23CC4CC(CC(C4)C2)C3)cc1	none
CCC(Oc1ccccc1)C(=O)Nc1nnc(C(F)(F)F)s1 (centres undefined)	Ecoli tolC 87
COc1ccc(-c2oc(NC(=O)CCl)c(C#N)c2-c2ccc(OC)cc2)cc1	H69AR inhibit 1.8, HUVEC prolif 384 4.3, Lung fibro prol 26.1 (no result: Ecoli tolC, Jurkat viability)
O=S(=O)(c1ccc2c(c1)C(=NO)c1cc(S(=O)(=O)N3CCCCC3)ccc1-2)N1CCCCC1	H69AR inhibit 0.4, HUVEC prolif 384 1.6, Lung fibro prol 1.6
CCOC(=O)C1CCN(C(=O)c2cc3c(-c4ccc(OC)c(OC)c4)nn(C)c3s2)CC1	none
CCCn1c(=O)c(C(=O)Nc2nnc(C)s2)c(O)c2ccccc21	Ecoli tolC 80 (no result: Ecoli WT expand)
CCOC(=O)c1c(-c2ccc(C)c(C)c2)csc1NC(=O)C1CC=CCC1C(=O)O (centres undefined)	none (no result: H69AR inhibit, Ecoli tolC, HUVEC prolif 384, Lung fibro prol, Jurkat viability)
Cn1c(C(=O)NCCN2CCc3ccccc3C2)cc2c(=O)n(C)c3ccccc3c21	H69AR inhibit 15

Assay outcomes deposited in PubChem by several laboratories.
